{"source": "ChEMBL document CHEMBL4261631", "about": "“Synthetic thiosemicarbazones as a new class of Mycobacterium tuberculosis protein tyrosine phosphatase A inhibitors” (Bioorg Med Chem, 2018)", "key": {"[1]": {"target": "T1, Tyrosine-protein phosphatase non-receptor type 12 (Homo sapiens, UniProt Q05209)", "T1 sequence (Q05209 whole entry)": "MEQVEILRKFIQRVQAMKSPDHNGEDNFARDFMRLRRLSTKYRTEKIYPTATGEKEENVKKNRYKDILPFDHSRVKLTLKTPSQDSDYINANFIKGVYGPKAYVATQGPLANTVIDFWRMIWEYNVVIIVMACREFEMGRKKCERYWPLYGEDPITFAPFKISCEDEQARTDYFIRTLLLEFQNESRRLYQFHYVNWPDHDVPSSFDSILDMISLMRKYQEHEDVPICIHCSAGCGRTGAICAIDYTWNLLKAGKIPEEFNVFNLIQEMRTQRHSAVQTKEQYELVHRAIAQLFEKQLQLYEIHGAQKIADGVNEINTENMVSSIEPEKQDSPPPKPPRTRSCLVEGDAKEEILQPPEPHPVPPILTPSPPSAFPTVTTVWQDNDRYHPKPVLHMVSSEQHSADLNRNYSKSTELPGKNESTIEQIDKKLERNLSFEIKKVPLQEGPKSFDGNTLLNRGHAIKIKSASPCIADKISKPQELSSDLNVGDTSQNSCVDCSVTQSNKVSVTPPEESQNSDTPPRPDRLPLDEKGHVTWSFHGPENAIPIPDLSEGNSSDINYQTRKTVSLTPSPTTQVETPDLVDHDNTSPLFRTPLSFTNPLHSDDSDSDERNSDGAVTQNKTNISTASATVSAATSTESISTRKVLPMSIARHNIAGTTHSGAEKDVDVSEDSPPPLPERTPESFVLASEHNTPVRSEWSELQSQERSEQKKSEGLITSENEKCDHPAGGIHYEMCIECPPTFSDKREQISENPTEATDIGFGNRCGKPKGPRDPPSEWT", "test": "Inhibition of recombinant human PTP-PEST using p-nitrophenyl phosphate as substrate preincubated for 10 mins followed by substrate addition and measured every minute for 10 mins by UV-VIS spectrophotometric analysis", "outline": "(§1)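 Recombinant PTP at PtpB 50 nM, LYP 169 nM, PTP-PEST 205 nM or PTP1B 38 nM, in 20 mM imidazole pH 7.0. Inhibitor (0.5–50 µM, DMSO ≤4% v/v) premixed with enzyme 10 min at 37 °C. Started with 10 mM pNPP. A410 each min for 10 min. Activity from 7 min minus 2 min. IC50 by linear regression. Triplicate.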"}, "[2]": {"target": "T2, Tyrosine-protein phosphatase non-receptor type 22 (Homo sapiens, UniProt Q9Y2R2)", "T2 sequence (Q9Y2R2 whole entry)": "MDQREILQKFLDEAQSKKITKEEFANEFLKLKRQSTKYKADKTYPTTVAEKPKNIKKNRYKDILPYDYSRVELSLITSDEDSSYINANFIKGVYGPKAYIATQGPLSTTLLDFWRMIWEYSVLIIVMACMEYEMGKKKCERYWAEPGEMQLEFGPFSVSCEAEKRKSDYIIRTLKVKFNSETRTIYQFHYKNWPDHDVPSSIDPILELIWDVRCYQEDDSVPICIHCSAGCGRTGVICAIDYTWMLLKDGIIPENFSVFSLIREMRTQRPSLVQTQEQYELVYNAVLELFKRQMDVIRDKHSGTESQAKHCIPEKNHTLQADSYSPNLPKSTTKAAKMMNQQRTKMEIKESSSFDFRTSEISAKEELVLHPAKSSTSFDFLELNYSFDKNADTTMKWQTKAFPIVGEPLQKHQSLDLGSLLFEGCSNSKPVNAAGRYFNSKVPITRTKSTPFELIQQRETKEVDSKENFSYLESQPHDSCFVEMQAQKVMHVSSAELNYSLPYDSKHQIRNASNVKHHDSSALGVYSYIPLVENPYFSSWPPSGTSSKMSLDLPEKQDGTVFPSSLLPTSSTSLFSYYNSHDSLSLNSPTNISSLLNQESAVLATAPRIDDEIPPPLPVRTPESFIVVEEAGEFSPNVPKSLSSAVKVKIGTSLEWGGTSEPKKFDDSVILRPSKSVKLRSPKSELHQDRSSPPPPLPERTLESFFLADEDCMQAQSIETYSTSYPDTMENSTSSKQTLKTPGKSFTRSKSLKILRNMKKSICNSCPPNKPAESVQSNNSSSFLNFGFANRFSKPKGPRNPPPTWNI", "test": "Inhibition of recombinant human LYP using p-nitrophenyl phosphate as substrate preincubated for 10 mins followed by substrate addition and measured every minute for 10 mins by UV-VIS spectrophotometric analysis", "outline": "as §1"}, "[3]": {"target": "T3, Low molecular weight protein-tyrosine phosphatase A (Mycobacterium tuberculosis, UniProt P9WIA1)", "T3 sequence (P9WIA1 whole entry)": "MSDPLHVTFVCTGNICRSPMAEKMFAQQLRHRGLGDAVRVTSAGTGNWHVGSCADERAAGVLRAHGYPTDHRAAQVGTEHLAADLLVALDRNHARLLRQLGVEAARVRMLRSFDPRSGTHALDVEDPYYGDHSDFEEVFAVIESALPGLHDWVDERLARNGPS", "test": "Competitive inhibition of Mycobacterium tuberculosis PtpA using p-nitrophenyl phosphate as substrate by Michaelis-Menten plot analysis", "outline": "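Mtb PtpA-catalysed pNPP hydrolysis with pNPP varied 0.2–20 mM at each of three inhibitor concentrations. Rates expressed as specific activity (µmol pNPP min-1 mg-1). Vmax and Km fitted to Michaelis–Menten equation. Ki from non-linear fits to competitive or non-competitive inhibition equation, at least three independent experiments.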"}}}
{"smiles": "O=[N+]([O-])c1ccc(/C=N/NC(=S)Nc2cccc3ccccc23)cc1", "values": [{"measurement": "IC50", "setting": "[1]", "value": "> 50", "unit": "µM"}, {"measurement": "IC50", "setting": "[2]", "value": "> 50", "unit": "µM"}]}
{"smiles": "Cc1ccc(NC(=S)N/N=C/c2ccc(-c3cc(C(F)(F)F)ccc3Cl)o2)cc1", "values": [{"measurement": "IC50", "setting": "[1]", "value": "> 50", "unit": "µM"}, {"measurement": "IC50", "setting": "[2]", "value": "> 50", "unit": "µM"}, {"measurement": "Ki", "setting": "[3]", "value": 12, "unit": "µM"}]}
{"smiles": "FC(F)(F)c1ccc(Cl)c(-c2ccc(/C=N/NC(=S)Nc3cccc4ccccc34)o2)c1", "values": [{"measurement": "IC50", "setting": "[1]", "value": 15.7, "unit": "µM"}, {"measurement": "IC50", "setting": "[2]", "value": "> 50", "unit": "µM"}]}
{"smiles": "S=C(N/N=C/c1ccc(-c2ccccc2)cc1)Nc1cccc2ccccc12", "values": [{"measurement": "IC50", "setting": "[1]", "value": "> 50", "unit": "µM"}, {"measurement": "IC50", "setting": "[2]", "value": "> 50", "unit": "µM"}]}
